Active and inactive are the calls of the source. The rule behind the calls is not given here.
Tests used:
Mus musculus [1] = assay: Toxicity in human MDA-MB-231 cells xenografted BALB/c nu mouse assessed as signs of organ toxicity at 90 mg/kg, po qd for 19 days; type: organism-based; design: dose 90 mg/kg, route oral; conditions: in vivo, 456 h
Mus musculus [2] = assay: Toxicity in human MDA-MB-231 cells xenografted BALB/c nu mouse assessed as signs of organ toxicity at 60 mg/kg, ip qd for 19 days; type: organism-based; design: dose 60 mg/kg, route intraperitoneal; conditions: in vivo, 456 h
Mus musculus [3] = assay: Toxicity in human HCT116 cells xenografted BALB/c nu mouse assessed as signs of organ toxicity at 60 mg/kg, po qd for 19 days; type: organism-based, HCT-116; design: dose 60 mg/kg, route oral; conditions: in vivo, 456 h
[4] = Stability in artificial gastric juice; type: physicochemical; conditions: simulated gi fluid
[5] = Stability in artificial intestinal juice; type: physicochemical; conditions: simulated gi fluid
H22 [6] = assay: Antitumor activity against mouse H22 cells xenografted in Kunming mouse assessed as reduction of pulmonary metastatic nodes in lungs at 60 mg/kg, po qd for 14 days; type: functional, organism-based; design: dose 60 mg/kg
Mus musculus [7] = assay: Toxicity in mouse H22 cells xenografted Kunming mouse assessed as change in body weight at 90 mg/kg, po qd for 19 days; type: organism-based; design: dose 90 mg/kg, route oral; conditions: in vivo, 456 h
Mus musculus [8] = assay: Toxicity in mouse H22 cells xenografted Kunming mouse assessed as change in body weight at 60 mg/kg, po qd for 19 days; type: organism-based; design: dose 60 mg/kg, route oral; conditions: in vivo, 456 h
PC-3 = assay: Antiproliferative activity against human PC3 cells after 48 hrs by MTT assay; type: functional, cell-based; conditions: PC-3, 48 h
MDA-MB-231 [9] = assay: Cell cycle arrest in human MDA-MB-231 cells assessed as accumulation at G2 phase at 2 to 5 uM after 48 hrs using propidium iodide staining by flow cytometric analysis; type: functional, cell-based
Method in brief: (§1)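 MDA-MB-231 cells were seeded at 4 × 10^5 per well and incubated overnight, then treated for 48 h. Cells were fixed overnight in 70% ethanol phosphate buffer and washed twice with PBS. They were treated with DNase-free RNase A (1 mg/mL) for 30 min, then stained with propidium iodide for 30 min in the dark at room temperature. DNA content was read by FACScan flow cytometry.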

MDA-MB-231 [10] = assay: Cell cycle arrest in human MDA-MB-231 cells assessed as accumulation at G1 phase at 0.5 uM after 48 hrs using propidium iodide staining by flow cytometric analysis; type: functional, cell-based; method in brief: as §1
MDA-MB-231 [11] = assay: Antitumor activity against human MDA-MB-231 cells xenografted in BALB/c nu mouse assessed as tumor growth inhibition at 90 mg/kg, ip qd for 19 days relative to control; type: functional; conditions: route intraperitoneal
MDA-MB-231 [12] = assay: Antitumor activity against human MDA-MB-231 cells xenografted in BALB/c nu mouse assessed as tumor growth inhibition at 90 mg/kg, po qd for 19 days relative to control; type: functional
MDA-MB-231 [13] = assay: Antitumor activity against human MDA-MB-231 cells xenografted in BALB/c nu mouse assessed as tumor growth inhibition administered as ip qd for 19 days; type: functional, organism-based
Method in brief: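 Female athymic BALB/c-nu mice, 5–6 weeks old, were inoculated subcutaneously in the right flank with RPMI1640/10% FBS-cultured tumor cells (5 × 10^6 for MDA-MB-231). At about 100 mm3 (~10 days), mice were randomized 6 per group and dosed orally or intraperitoneally for 19 days. Vehicle controls received PBS containing DMSO. TGI = (control − treated mean tumor weight)/control mean tumor weight, at end of treatment.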

H22 [14] = assay: Antitumor activity against mouse H22 cells xenografted in Kunming mouse assessed as reduction of pulmonary metastatic nodes in lungs at 90 mg/kg, po qd for 14 days; type: functional, organism-based; design: dose 90 mg/kg
[15] = target: Aminopeptidase N (Homo sapiens) (UniProt P15144); assay: Inhibition of aminopeptidase N
Aminopeptidase N (Homo sapiens), sequence (P15144 whole entry): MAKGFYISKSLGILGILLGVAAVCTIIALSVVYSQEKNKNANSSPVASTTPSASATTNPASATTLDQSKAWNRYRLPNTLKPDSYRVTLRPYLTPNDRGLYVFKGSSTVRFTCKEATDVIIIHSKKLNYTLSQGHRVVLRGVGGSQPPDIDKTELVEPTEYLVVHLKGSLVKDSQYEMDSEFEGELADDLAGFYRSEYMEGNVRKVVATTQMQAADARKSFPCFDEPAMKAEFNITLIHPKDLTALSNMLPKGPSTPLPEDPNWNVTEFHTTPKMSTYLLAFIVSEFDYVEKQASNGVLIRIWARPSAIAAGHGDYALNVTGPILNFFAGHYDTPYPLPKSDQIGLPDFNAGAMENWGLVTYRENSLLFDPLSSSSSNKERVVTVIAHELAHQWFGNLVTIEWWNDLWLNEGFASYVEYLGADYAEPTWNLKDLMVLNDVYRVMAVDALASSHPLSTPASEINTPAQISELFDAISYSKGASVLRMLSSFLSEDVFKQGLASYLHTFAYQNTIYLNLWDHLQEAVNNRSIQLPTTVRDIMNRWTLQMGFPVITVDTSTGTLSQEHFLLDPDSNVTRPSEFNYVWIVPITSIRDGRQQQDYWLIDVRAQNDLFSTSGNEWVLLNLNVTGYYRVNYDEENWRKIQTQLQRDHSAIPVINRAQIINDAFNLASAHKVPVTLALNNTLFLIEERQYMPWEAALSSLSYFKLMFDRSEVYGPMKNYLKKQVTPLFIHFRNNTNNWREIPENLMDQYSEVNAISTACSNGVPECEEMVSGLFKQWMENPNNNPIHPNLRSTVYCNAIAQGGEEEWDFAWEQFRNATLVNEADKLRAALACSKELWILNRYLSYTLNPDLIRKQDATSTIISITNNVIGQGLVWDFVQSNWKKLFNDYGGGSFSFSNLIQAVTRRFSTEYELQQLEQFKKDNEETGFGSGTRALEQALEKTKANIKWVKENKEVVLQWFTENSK

Mus musculus [16] = assay: Toxicity in human MDA-MB-231 cells xenografted BALB/c nu mouse assessed as change in body weight at 90 mg/kg, ip qd for 19 days; type: organism-based; design: dose 90 mg/kg, route intraperitoneal; conditions: in vivo, 456 h
Method in brief: (§2)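 Female BALB/c-nu mice, 5–6 weeks old, bearing subcutaneous right-flank xenografts. Mice were randomized 6 per group at about 100 mm3 tumor size. Dosing was oral or intraperitoneal for 19 days; controls received an equal volume of PBS containing DMSO. Body weight was monitored regularly during treatment, and tumors were measured by caliper every three days.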

Mus musculus [17] = assay: Toxicity in human MDA-MB-231 cells xenografted BALB/c nu mouse assessed as change in body weight at 60 mg/kg, ip qd for 19 days; type: organism-based; design: dose 60 mg/kg, route intraperitoneal; conditions: in vivo, 456 h; method in brief: as §2
Mus musculus [18] = assay: Toxicity in human HCT116 cells xenografted BALB/c nu mouse assessed as change in body weight at 90 mg/kg, po qd for 19 days; type: organism-based, HCT-116; design: dose 90 mg/kg, route oral; conditions: in vivo, 456 h; method in brief: as §2
Mus musculus [19] = assay: Toxicity in human HCT116 cells xenografted BALB/c nu mouse assessed as change in body weight at 60 mg/kg, po qd for 19 days; type: organism-based, HCT-116; design: dose 60 mg/kg, route oral; conditions: in vivo, 456 h; method in brief: as §2
Mus musculus [20] = assay: Toxicity in human MDA-MB-231 cells xenografted BALB/c nu mouse assessed as signs of organ toxicity at 90 mg/kg, ip qd for 19 days; type: organism-based; design: dose 90 mg/kg, route intraperitoneal; conditions: in vivo, 456 h
Histone deacetylase = assay: Inhibition of HDAC in human HeLa cell nuclear extracts using Boc-Lys (acetyl)-AMC as substrate after 30 mins by fluorescence assay; type: protein assay
Method in brief: (§3)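 Enzyme (HeLa nuclear extract, HDAC6 or HDAC8) preincubated 5 min with a series of compound concentrations. Fluorogenic Boc-Lys(acetyl)-AMC substrate then added and incubated 37 °C for 30 min. Reaction stopped with developer containing trypsin and TSA, 20 min at 37 °C. Fluorescence read at ex 390/em 460 nm. Inhibition taken relative to control wells; IC50 from regression of concentration/inhibition data.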

Histone deacetylase 8 = target: T1, Histone deacetylase 8 (Homo sapiens, UniProt Q9BY41); assay: Inhibition of HDAC8 using Boc-Lys (acetyl)-AMC as substrate after 30 mins by fluorescence assay; method in brief: as §3
T1 sequence (Q9BY41 whole entry): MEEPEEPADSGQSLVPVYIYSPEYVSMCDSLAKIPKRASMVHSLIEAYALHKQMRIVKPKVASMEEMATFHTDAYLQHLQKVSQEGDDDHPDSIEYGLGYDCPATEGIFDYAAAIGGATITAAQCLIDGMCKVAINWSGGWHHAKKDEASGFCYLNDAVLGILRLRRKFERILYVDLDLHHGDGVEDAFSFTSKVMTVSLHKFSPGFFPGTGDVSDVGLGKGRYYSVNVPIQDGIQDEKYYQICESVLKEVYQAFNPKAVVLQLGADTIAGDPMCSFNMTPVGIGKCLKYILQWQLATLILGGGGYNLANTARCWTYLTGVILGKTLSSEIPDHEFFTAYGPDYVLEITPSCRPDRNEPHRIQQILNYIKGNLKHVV

MDA-MB-231 [21] = assay: Antiproliferative activity against human MDA-MB-231 cells after 48 hrs by MTT assay; type: functional, cell-based; conditions: MDA-MB-231, 48 h
Method in brief: (§4)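 Cells kept in RPMI1640 with 10% FBS at 37 °C, 5% CO2. Cells were passaged into 96-well plates the day before dosing and left ≥4 h before compound addition. Exposure was 48 h, then 0.5% MTT for 4 h. Formazan was extracted with DMSO for 15 min and read at 570 nm. IC50 was derived from inhibition ratios; mean of three experiments.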

NB-4 = assay: Antiproliferative activity against human NB4 cells after 48 hrs by MTT assay; type: functional, cell-based; conditions: NB-4, 48 h; method in brief: as §4
HL-60 = assay: Antiproliferative activity against human HL60 cells after 48 hrs by MTT assay; type: functional, cell-based; conditions: HL-60, 48 h; method in brief: as §4

Stability [4]: Stable | Stability [5]: Stable | IC50 (PC-3): 830 nM | inhibition [15]: Active | IC50 (Histone deacetylase): 52 nM | IC50 (Histone deacetylase 8): 146 nM | IC50 (MDA-MB-231 [21]): 580 nM | IC50 (HL-60): 65800 nM
Compound: CC[C@H](C)[C@H](NC(=O)CC(C)(C)C)C(=O)N1Cc2cc(OCC(=O)NO)ccc2C[C@H]1C(=O)Nc1ccc(OC)cc1
Activity (Mus musculus [1]): Non-toxic | Activity (Mus musculus [2]): Non-toxic | Activity (Mus musculus [3]): Non-toxic | Activity (H22 [6]): Active | Activity (Mus musculus [7]): Non-toxic | Activity (Mus musculus [8]): Non-toxic | Activity (MDA-MB-231 [9]): Active | Activity (MDA-MB-231 [10]): Active | inhibition in vivo at 90 mg/kg (MDA-MB-231 [11]; Mus musculus, MDA-MB-231, ip, 456 h, read-out: TGI): 51% | T/C (MDA-MB-231 [11]): 37% | T/C (MDA-MB-231 [12]): 30% | inhibition in vivo at 90 mg/kg (MDA-MB-231 [12]; Mus musculus, MDA-MB-231, 456 h, read-out: TGI): 66% | TGI (MDA-MB-231 [13]): Dose-dependent effect | Activity (H22 [14]): Active | Activity (Mus musculus [16]): Non-toxic | Activity (Mus musculus [17]): Non-toxic | Activity (Mus musculus [18]): Non-toxic | Activity (Mus musculus [19]): Non-toxic | Activity (Mus musculus [20]): Non-toxic | IC50 (NB-4): 2690 nM

From ChEMBL document CHEMBL1828628, “Discovery of a tetrahydroisoquinoline-based hydroxamic acid derivative (ZYJ-34c) as histone deacetylase inhibitor with potent oral antitumor activities” (J Med Chem, 2011)
